Laboratory results: ChEMBL document CHEMBL4266041, “Hydroxybiphenylamide GroEL/ES Inhibitors Are Potent Antibacterials against Planktonic and Biofilm Forms of Staphylococcus aureus” (J Med Chem, 2018)

How the values were obtained:
[1] = Inhibition of refolded MDH (unknown origin) preincubated with Escherichia coli GroEL/GroES for 45 mins in absence of compound followed by compound addition and measured for 20 to 35 mins by spectrometric analysis
Pseudomonas aeruginosa = experiment: Antibacterial activity against Pseudomonas aeruginosa ATCC 10145 after 24 hrs by bacterial proliferation assay; type: functional, organism-based; conditions: ATCC 10145, 24 h
Method in brief: (§1)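 Bacterial growth inhibition in liquid culture. The highest concentration tested was 100 µM. The mean was back-calculated from the average log value. Values above the top concentration were set 0.1 log unit higher.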

Staphylococcus aureus [2] = experiment: Antibacterial activity against Staphylococcus aureus ATCC 25923 after 6 to 8 hrs by bacterial proliferation assay; type: functional, organism-based
HEK293 = experiment: Cytotoxicity against HEK293 cells assessed as reduction in cell viability after 48 hrs by Alamar Blue reporter assay; conditions: human, hek293, 48 h
Klebsiella pneumoniae = experiment: Antibacterial activity against Klebsiella pneumoniae ATCC 13883 after 6 to 8 hrs by bacterial proliferation assay; type: functional, organism-based; method in brief: as §1
Enterococcus faecium = experiment: Antibacterial activity against Enterococcus faecium ATCC 19434 after 24 hrs by bacterial proliferation assay; type: functional, organism-based; conditions: ATCC 19434, 24 h
[3] = Cytotoxicity against human THLE3 cells assessed as reduction in cell viability after 48 hrs by Alamar Blue reporter assay; conditions: 48 h
[4] = molecular target: T1, Thiosulfate sulfurtransferase (Homo sapiens, UniProt Q16762); experiment: Inhibition of refolded rhodanese (unknown origin) preincubated with Escherichia coli GroEL/GroES for 60 mins in absence of compound followed by compound addition by spectrometric analysis
T1 sequence (Q16762 whole entry): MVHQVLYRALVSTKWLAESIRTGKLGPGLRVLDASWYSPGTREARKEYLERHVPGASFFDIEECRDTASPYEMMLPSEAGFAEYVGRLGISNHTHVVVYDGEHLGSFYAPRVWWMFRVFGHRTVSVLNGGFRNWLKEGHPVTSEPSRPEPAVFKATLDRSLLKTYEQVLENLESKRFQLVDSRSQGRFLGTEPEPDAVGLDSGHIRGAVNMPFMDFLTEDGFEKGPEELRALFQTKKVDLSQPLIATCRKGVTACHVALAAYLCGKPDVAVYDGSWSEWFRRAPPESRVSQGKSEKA

Enterobacter cloacae = experiment: Antibacterial activity against Enterobacter cloacae subsp. cloacae ATCC 13047 after 24 hrs by bacterial proliferation assay; type: functional, organism-based; conditions: subsp. cloacae ATCC 13047, 24 h; method in brief: as §1
Staphylococcus aureus [5] = experiment: Antibacterial activity against methicillin-resistant Staphylococcus aureus ATCC BAA-44 after 6 to 8 hrs by bacterial proliferation assay; type: functional, organism-based
HSP60/HSP10 = HSP60/HSP10 (Homo sapiens, UniProt P10809); experiment: Inhibition of human N-terminal octa-His-tagged HSP60 expressed in Escherichia coli Rosetta(DE3) pLysS/human HSP10 expressed in Escherichia coli Rosetta(DE3) assessed as reduction in HSP60/HSP10-mediated denatured MDH refolding after 40 to 60 mins by spectrometric analysis
HSP60/HSP10, sequence (P10809 whole entry): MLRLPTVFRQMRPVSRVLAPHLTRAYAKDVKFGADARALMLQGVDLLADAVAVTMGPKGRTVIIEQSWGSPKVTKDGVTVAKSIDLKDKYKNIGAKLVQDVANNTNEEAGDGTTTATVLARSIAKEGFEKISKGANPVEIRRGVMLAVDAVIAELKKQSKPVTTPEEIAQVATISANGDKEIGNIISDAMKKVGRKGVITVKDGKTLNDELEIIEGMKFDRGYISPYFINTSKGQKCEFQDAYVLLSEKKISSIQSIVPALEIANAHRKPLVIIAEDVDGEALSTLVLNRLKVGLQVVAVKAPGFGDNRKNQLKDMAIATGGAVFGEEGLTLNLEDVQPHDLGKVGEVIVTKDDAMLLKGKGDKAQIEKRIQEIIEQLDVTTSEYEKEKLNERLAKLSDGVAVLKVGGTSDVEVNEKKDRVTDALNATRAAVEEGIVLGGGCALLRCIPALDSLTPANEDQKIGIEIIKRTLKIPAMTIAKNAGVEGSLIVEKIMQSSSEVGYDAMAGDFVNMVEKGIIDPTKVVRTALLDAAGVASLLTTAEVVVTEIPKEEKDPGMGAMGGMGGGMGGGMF
HSP60/HSP10, sequence (P61604 whole entry, further chain): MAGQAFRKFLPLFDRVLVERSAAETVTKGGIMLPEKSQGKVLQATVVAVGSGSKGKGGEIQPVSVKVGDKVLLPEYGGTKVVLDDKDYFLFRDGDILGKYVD
Method in brief: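 Human HSP60/10 refolding of denatured MDH, run the same way as the GroEL/ES-dMDH assay. A binary complex of chaperonin and denatured MDH is formed, and refolding is started with ATP and HSP10. MDH activity is the read-out. DMSO is the negative control. IC50 values from replicate curves are log-averaged after ROUT outlier screening.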

E. coli GroEL/ES [6] = molecular target: T2, E. coli GroEL/ES (Escherichia coli, UniProt P0A6F5); experiment: Inhibition of Escherichia coli GroEL expressed in Escherichia coli DH5alpha/Escherichia coli GroES expressed in Escherichia coli BL21 (DE3) assessed as reduction in GroEL/GroES-mediated denatured rhodanese refolding after 45 mins by spectrometric analysis
T2 sequence (P0A6F5 whole entry, looked up): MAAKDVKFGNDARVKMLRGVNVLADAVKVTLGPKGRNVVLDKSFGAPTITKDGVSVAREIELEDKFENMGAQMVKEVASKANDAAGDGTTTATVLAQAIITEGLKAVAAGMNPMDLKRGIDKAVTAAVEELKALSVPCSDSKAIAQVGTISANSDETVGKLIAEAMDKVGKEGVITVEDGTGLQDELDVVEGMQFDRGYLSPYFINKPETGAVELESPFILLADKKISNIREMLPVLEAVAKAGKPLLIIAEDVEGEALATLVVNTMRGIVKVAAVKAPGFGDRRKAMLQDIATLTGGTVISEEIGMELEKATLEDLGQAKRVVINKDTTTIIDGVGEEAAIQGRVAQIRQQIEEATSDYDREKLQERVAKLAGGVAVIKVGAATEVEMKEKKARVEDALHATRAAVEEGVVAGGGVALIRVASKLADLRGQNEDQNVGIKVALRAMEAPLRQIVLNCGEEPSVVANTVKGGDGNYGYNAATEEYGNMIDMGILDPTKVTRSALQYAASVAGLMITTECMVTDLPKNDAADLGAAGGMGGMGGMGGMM
Method in brief: (§2)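 Uses E. coli GroEL/ES with a denatured MDH or rhodanese reporter. GroEL first forms a binary complex with the denatured reporter. Refolding is started by adding ATP and GroES, then reporter enzyme activity is read. DMSO is the negative control. IC50 values from replicate curves are log-averaged after ROUT outlier screening.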

Acinetobacter baumannii = experiment: Antibacterial activity against Acinetobacter baumannii ATCC 19606 after 24 hrs by bacterial proliferation assay; type: functional, organism-based; conditions: ATCC 19606 = CIP 70.34 = JCM 6841, 24 h; method in brief: as §1
E. coli GroEL/ES [7] = molecular target: T2, E. coli GroEL/ES; experiment: Inhibition of Escherichia coli GroEL expressed in Escherichia coli DH5alpha/Escherichia coli GroES expressed in Escherichia coli BL21 (DE3) assessed as reduction in GroEL/GroES-mediated denatured MDH refolding after 20 to 40 mins by spectrometric analysis; method in brief: as §2
[8] = Staphylococcus aureus, ATCC BAA-44

Row | Compound | IC50 [1] [µM] | EC50 (Pseudomonas aeruginosa) [µM] | EC50 (Staphylococcus aureus [2]) [µM] | CC50 (HEK293) [µM] | EC50 (Klebsiella pneumoniae) [µM] | EC50 (Enterococcus faecium) [µM] | CC50 [3] [µM] | IC50 [4] [µM] | EC50 (Enterobacter cloacae) [µM] | EC50 (Staphylococcus aureus [5]; [8]) [µM] | IC50 (HSP60/HSP10) [µM] | IC50 (E. coli GroEL/ES [6]) [µM] | EC50 (Acinetobacter baumannii) [µM] | IC50 (E. coli GroEL/ES [7]) [µM] | EC50 (Staphylococcus aureus [5]) [µM]
1 | O=C(Nc1ccccc1)c1cc(Br)cc(Br)c1 | > 63 | > 100 | > 100 | > 100 | > 100 | > 100 | > 100 | > 100 | > 100 | > 100 | > 100 | > 100 | > 100 | > 100 | 
2 | O=C(Nc1ccccc1)c1cccc(Br)c1O | > 63 | > 100 | 6.4 | 82 | > 100 | > 100 | 56 | > 100 | > 100 | 10 | > 100 | > 100 | > 100 | > 100 | 
3 | COc1ccc(Br)cc1C(=O)Nc1ccc(Sc2nc3ccccc3s2)c(Cl)c1 | > 63 | > 100 | > 100 | > 100 | > 100 | > 100 | > 100 | > 100 | > 100 | > 100 | > 100 | > 100 | > 100 | > 100 | 
4 | COc1c(Br)cc(Br)cc1C(=O)Nc1ccc(Sc2nc3ccccc3s2)cc1 | > 63 | > 100 | > 100 | > 100 | > 100 | > 100 | > 100 | > 100 | > 100 | > 100 | > 100 | > 100 | > 100 | > 100 | 
5 | O=C(Nc1cccc(Cl)c1)c1ccccc1 | > 63 | > 100 | > 100 | > 100 | > 100 | > 100 | > 100 | > 100 | > 100 | > 100 | > 100 | > 100 | > 100 | > 100 | 
6 | Cc1cc(C(C#N)c2ccc(Cl)cc2)c(Cl)cc1NC(=O)c1cc(I)cc(I)c1O (stereo not drawn) [CLOSANTEL] | 6.1 | > 100 | 0.47 | 75 | > 100 | 1.2 | 52 | > 100 | > 100 | 0.47 | 2.5 | 1.5 | > 100 | 2.2 | 
7 | COc1ccc(Br)cc1C(=O)Nc1cccc(Cl)c1 | > 63 | > 100 | > 100 | > 100 | > 100 | > 100 | 94 | > 100 | > 100 | > 100 | > 100 | > 100 | > 100 | > 100 | 
8 | O=C(Nc1ccc(Oc2ccc(Cl)cc2)c(Cl)c1)c1cc(I)cc(I)c1O [RAFOXANIDE] | 25 | > 100 | 0.32 | > 100 | > 100 | 0.99 | 24 | > 100 | 40 |  | 2.8 | 2.2 | 31 | 4.3 | 0.34
9 | O=C(Nc1ccc(Sc2nc3ccccc3s2)c(Cl)c1)c1cc(Br)cc(Br)c1 | > 63 | > 100 | > 100 | > 100 | > 100 | > 100 | > 100 | > 100 | > 100 | > 100 | > 100 | > 100 | > 100 | > 100 | 
10 | COc1ccc(Br)cc1C(=O)Nc1ccccc1 | > 63 | > 100 | > 100 | > 100 | > 100 | > 100 | > 100 | > 100 | > 100 | > 100 | > 100 | > 100 | > 100 | > 100 | 
11 | O=C(Nc1ccc(Sc2nc3ccccc3s2)c(Cl)c1)c1cccc(Br)c1 | > 63 | > 100 | > 100 | > 100 | > 100 | > 100 | 88 | > 100 | > 100 | > 100 | > 100 | > 100 | > 100 | > 100 | 
12 | COc1c(Br)cc(Br)cc1C(=O)Nc1ccccc1 | > 63 | > 100 | > 100 | > 100 | > 100 | > 100 | > 100 | > 100 | > 100 | > 100 | > 100 | > 100 | > 100 | > 100 | 
